Measured values taken from ChEMBL document CHEMBL1139010, “Synthesis and SAR studies of 2-oxoquinoline derivatives as CB2 receptor inverse agonists” (J Med Chem, 2006).

Columns and labels:
Cannabinoid receptor 2 [1] = target: T1, Cannabinoid receptor 2 (Homo sapiens, UniProt P34972); assay: Inhibition of [35S]GTP-gamma-S binding to human CB2 receptor expressed in CHO cells; format: functional, cell-based
[2] = target: Cannabinoid receptor 1 (Rattus norvegicus) (UniProt P20272); assay: […] activity at HU210-induced CB1 receptor in rat cerebellar membrane at 1 uM; format: functional, cell membranes; details: Cerebellum
Summary of the method: (§1)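 [³⁵S]GTPγS binding in rat cerebellar membranes, measuring block of the CB1 response to 10 nM HU-210 by ligand at 1 µM and 10 µM. Ligand alone was also tested at 10 µM for agonism. Values are means of at least three independent experiments run in duplicate, with SEM as the variability.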

[3] = target: Cannabinoid receptor 1 (Rattus norvegicus) (UniProt P20272); assay: […] activity at HU210-induced CB1 receptor in rat cerebellar membrane at 10 uM; format: functional, cell membranes; details: Cerebellum; summary of the method: as §1
Cannabinoid receptor 2 [4] = target: T1, Cannabinoid receptor 2; assay: Inhibition of [35S]GTP-gamma-S binding to human CB2 receptor expressed in CHO cells relative to SR-144528; format: functional, cell-based
Summary of the method: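 Membranes from CHO cells stably expressing hCB2 (Bmax 20.4 pmol/mg; cultured with 100 µg/mL G-418). Each incubation held 5 µg protein in 55 mM Tris-HCl pH 7.4 with 1.1 mM EDTA, 100 mM NaCl, 5 mM MgCl₂, 0.5% BSA, 11 µM GDP and about 150 pM [³⁵S]GTPγS. Ligands were added in 1% ethanol or 0.5% DMSO (final). Inhibition of basal binding was expressed against 1 µM SR144528 (Imax). At least three experiments were run in duplicate, reported as mean and SEM.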

Chain of Cannabinoid receptor 1 (Rattus norvegicus) (P20272 whole entry): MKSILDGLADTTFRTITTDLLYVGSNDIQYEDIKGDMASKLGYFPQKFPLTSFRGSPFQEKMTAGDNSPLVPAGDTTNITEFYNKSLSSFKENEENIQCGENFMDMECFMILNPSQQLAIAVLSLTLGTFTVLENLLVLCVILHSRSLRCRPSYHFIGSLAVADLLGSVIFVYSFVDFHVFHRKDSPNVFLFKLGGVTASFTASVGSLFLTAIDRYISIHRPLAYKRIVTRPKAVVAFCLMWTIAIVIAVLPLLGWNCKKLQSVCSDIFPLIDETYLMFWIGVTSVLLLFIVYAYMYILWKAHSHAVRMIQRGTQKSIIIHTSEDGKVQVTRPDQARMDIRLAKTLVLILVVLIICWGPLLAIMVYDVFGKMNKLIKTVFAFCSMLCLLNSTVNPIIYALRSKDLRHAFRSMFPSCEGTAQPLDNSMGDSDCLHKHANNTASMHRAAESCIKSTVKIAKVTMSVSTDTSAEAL
T1 sequence (P34972 whole entry): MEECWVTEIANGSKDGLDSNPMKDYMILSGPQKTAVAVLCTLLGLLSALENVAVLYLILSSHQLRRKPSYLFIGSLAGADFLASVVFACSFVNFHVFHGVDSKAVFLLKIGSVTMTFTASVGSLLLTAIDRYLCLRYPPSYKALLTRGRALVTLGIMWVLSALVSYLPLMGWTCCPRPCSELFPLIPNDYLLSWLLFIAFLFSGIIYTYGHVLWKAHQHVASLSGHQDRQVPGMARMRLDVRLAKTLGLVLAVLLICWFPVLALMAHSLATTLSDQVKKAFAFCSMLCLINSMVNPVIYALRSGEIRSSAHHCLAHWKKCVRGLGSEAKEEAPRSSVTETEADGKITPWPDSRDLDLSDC

CCCCCOc1c(OC)ccc2cc(NC(=O)Cc3ccc4c(c3)OCO4)c(=O)[nH]c12
IC50 (Cannabinoid receptor 2 [1]): 20 nM

CCCCCOc1c(OC)ccc2cc(C(=O)NCCc3ccc(N)cc3)c(=O)[nH]c12
IC50 (Cannabinoid receptor 2 [1]): 3.16 nM

CCCCCOc1c(OC)ccc2cc(C(=O)NCc3ccc4c(c3)OCO4)c(=O)[nH]c12
Activity [2]: 94%
Activity [3]: 78%
Imax (Cannabinoid receptor 2 [4]): 80%

CCCCCOc1c(OC)ccc2cc(C(=O)NCc3ccc(O)c(O)c3)c(=O)[nH]c12
IC50 (Cannabinoid receptor 2 [1]): 3980 nM

CCCCCOc1c(OC)ccc2cc(C(=O)NCCc3ccc(O)cc3)c(=O)[nH]c12
IC50 (Cannabinoid receptor 2 [1]): 10 nM

CCCCCOc1c(OC)ccc2cc(C(=O)NCc3ccc(O)c(O)c3)c(O)nc12
Activity [2]: 93%
Activity [3]: 85%
Imax (Cannabinoid receptor 2 [4]): 124%

CCCCCOc1c(OC)ccc2cc(C(=O)Nc3ccccc3N)c(=O)[nH]c12
IC50 (Cannabinoid receptor 2 [1]): 12.6 nM

CCCCCOc1c(OC)ccc2cc(C(=O)NCCc3ccc(Cl)cc3)c(=O)[nH]c12
Activity [2]: 95%
Activity [3]: 64%
IC50 (Cannabinoid receptor 2 [1]): 5.01 nM
Imax (Cannabinoid receptor 2 [4]): 104%

CCCCCOc1c(OC)ccc2cc(C(=O)NCCc3ccc(N)cc3)c(O)nc12
Activity [2]: 91%
Activity [3]: 74%
Imax (Cannabinoid receptor 2 [4]): 97%

CCCCCOc1c(OC)ccc2cc(C(=O)NCc3ccccc3)c(O)nc12
Activity [2]: 94%
Activity [3]: 79%
IC50 (Cannabinoid receptor 2 [1]): 63.1 nM
Imax (Cannabinoid receptor 2 [4]): 75%

CCCCCOc1c(OC)ccc2cc(C(=O)NCCc3ccccc3)c(=O)[nH]c12
Activity [2]: 87%
Activity [3]: 61%
IC50 (Cannabinoid receptor 2 [1]): 0.631 nM
Imax (Cannabinoid receptor 2 [4]): 76%

CCCCCOc1c(OC)ccc2cc(C(=O)NCCc3ccc([N+](=O)[O-])cc3)c(O)nc12
Activity [2]: 87%
Activity [3]: 65%
Imax (Cannabinoid receptor 2 [4]): 61%

CCCCCOc1c(OC)ccc2cc(C(=O)NCCc3ccc([N+](=O)[O-])cc3)c(=O)[nH]c12
IC50 (Cannabinoid receptor 2 [1]): 100 nM

CCCCCOc1c(OC)ccc2cc(NC(=O)Cc3ccc4c(c3)OCO4)c(O)nc12
Activity [2]: 93%
Activity [3]: 75%
Imax (Cannabinoid receptor 2 [4]): 60%

CCCCCOc1c(OC)ccc2cc(C(=O)NCCc3ccc(O)cc3)c(O)nc12
Activity [2]: 92%
Activity [3]: 68%
Imax (Cannabinoid receptor 2 [4]): 90%

CCCCCOc1c(OC)ccc2cc(C(=O)Nc3ccccc3N)c(O)nc12
Activity [2]: 87%
Activity [3]: 82%
Imax (Cannabinoid receptor 2 [4]): 82%

CCCCCOc1c(OC)ccc2cc(C(=O)NCCCc3ccccc3)c(=O)[nH]c12
Activity [2]: 98%
Activity [3]: 59%
IC50 (Cannabinoid receptor 2 [1]): 0.794 nM
Imax (Cannabinoid receptor 2 [4]): 82%

Cc1ccc(Cn2nc(C(=O)NC3C4(C)CCC(C4)C3(C)C)cc2-c2ccc(Cl)c(C)c2)cc1 (centres undefined)
Activity [2]: 77%
Activity [3]: 53%
Imax (Cannabinoid receptor 2 [4]): 100%

CCCCCOc1c(OC)ccc2cc(C(=O)NCCc3ccc(O)c(O)c3)c(O)nc12
Activity [2]: 93%
Activity [3]: 63%
IC50 (Cannabinoid receptor 2 [1]): 398 nM
Imax (Cannabinoid receptor 2 [4]): 93%

CCCCCOc1c(OC)ccc2cc(C(=O)NCCc3c[nH]c4ccccc34)c(O)nc12
Activity [2]: 94%
Activity [3]: 72%
IC50 (Cannabinoid receptor 2 [1]): 25.1 nM
Imax (Cannabinoid receptor 2 [4]): 79%
